Assay results as given in ChEMBL document CHEMBL1649126, “Debio 025, a cyclophilin binding molecule, is highly efficient in clearing hepatitis C virus (HCV) replicon-containing cells when used alone or in combination with specifically targeted antiviral therapy for HCV (STAT-C) inhibitors” (Antimicrob Agents Chemother, 2009).
pEC50: −log10 of the molar value. Active and inactive are the calls of the source. The rule behind the calls is not given here.

Legend:
[1] = tested on: Hepatitis C virus; test: Antiviral activity against HCV genotype 1b infected in human Huh-9-13 cells assessed as reduction in viral replication selected after 2 passages at 30 ug/ml by quantitative RT-PCR; format: functional, organism-based; conditions: Hepacivirus hominis
Outline: (§1)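 Huh 9-13 replicon cells were seeded at 3 x 10^5 per 25-cm2 flask without G418, with compound. They were passaged at about 90% confluence and reseeded at 3 x 10^5 with the same concentration. HCV RNA was measured by RT-qPCR at each passage as % of the untreated control at the same passage. In rebound, compound was removed and G418 (1,000 µg/ml) restored.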

[2] = tested on: Hepatitis C virus; test: Antiviral activity against HCV genotype 1b infected in human Huh-9-13 cells assessed as reduction in viral replication selected after 3 passages at 30 ug/ml by quantitative RT-PCR; format: functional, organism-based; conditions: Hepacivirus hominis; outline: as §1
[3] = tested on: Hepatitis C virus; test: Antiviral activity against HCV genotype 1b infected in human Huh-9-13 cells assessed as reduction in viral replication selected after 5 passages at 1 uM by quantitative RT-PCR; format: functional, organism-based; conditions: Hepacivirus hominis
Outline: (§2)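 Resistant replicons were selected by passaging Huh 9-13 cells under 1 mg/ml G418 with gradually increasing inhibitor concentrations.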

[4] = tested on: Hepatitis C virus; test: Antiviral activity against HCV genotype 1b infected in human Huh-9-13 cells assessed as reduction in viral replication selected after 5 passages at 1 uM by quantitative RT-PCR relative to wild type virus; format: functional, Hepacivirus hominis
[5] = tested on: Hepatitis C virus; test: Antiviral activity against compound-resistant HCV genotype 1b infected in human Huh-9-13 cells assessed as reduction in viral replication after 3 days by quantitative RT-PCR; format: functional, organism-based, Hepacivirus hominis; conditions: 72 h
Outline: (§3)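 Huh 9-13 cells carrying a subgenomic HCV replicon were seeded at 5 x 10^3 cells/well in medium with G418 and incubated 24 h at 37°C. Serial dilutions were then added in G418-free medium for 3 days. Cells were lysed, heated 15 min at 75°C, and replicon RNA was quantified by RT-qPCR against a neomycin plasmid standard. EC50 is the 50% RNA reduction versus untreated cells.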

[6] = tested on: Hepatitis C virus; test: Antiviral activity against cyclosporine-resistant HCV genotype 1b infected in human Huh-9-13 cells assessed as reduction in viral replication after 3 days by quantitative RT-PCR; format: functional, organism-based, Hepacivirus hominis; conditions: 72 h; outline: as §3
[7] = tested on: Hepatitis C virus; test: Antiviral activity against 2'-C-methyl-2'-fluoro-cytidine-resistant HCV genotype 1b infected in human Huh-9-13 cells assessed as reduction in viral replication after 3 days by quantitative RT-PCR; format: functional, organism-based, Hepacivirus hominis; conditions: 72 h; outline: as §3
[8] = tested on: Hepatitis C virus; test: Antiviral activity against R479-resistant HCV genotype 1b infected in human Huh-9-13 cells assessed as reduction in viral replication after 3 days by quantitative RT-PCR; format: functional, organism-based, Hepacivirus hominis; conditions: 72 h; outline: as §3
[9] = tested on: Hepatitis C virus; test: Antiviral activity against BILN 2061-resistant HCV genotype 1b infected in human Huh-9-13 cells assessed as reduction in viral replication after 3 days by quantitative RT-PCR; format: functional, organism-based, Hepacivirus hominis; conditions: 72 h; outline: as §3
[10] = tested on: Hepatitis C virus; test: Antiviral activity against VX 950-resistant HCV genotype 1b infected in human Huh-9-13 cells assessed as reduction in viral replication after 3 days by quantitative RT-PCR; format: functional, organism-based, Hepacivirus hominis; conditions: 72 h; outline: as §3
[11] = tested on: Hepatitis C virus; test: Antiviral activity against HCV genotype 1b infected in human Huh-9-13 cells assessed as reduction in viral replication after 3 days by quantitative RT-PCR; format: functional, organism-based, Hepacivirus hominis; conditions: 72 h; outline: as §3
[12] = tested on: Hepatitis C virus; test: Antiviral activity against HCV genotype 1b infected in human Huh-9-13 cells assessed as reduction in viral replication selected after 1 passages at 0.82 uM by quantitative RT-PCR; format: functional, Hepacivirus hominis; outline: as §1
[13] = tested on: Hepatitis C virus; test: Antiviral activity against HCV genotype 1b infected in human Huh-9-13 cells assessed as reduction in viral replication selected after 1 passages at 5 ug/ml by quantitative RT-PCR; format: functional, Hepacivirus hominis; outline: as §1
[14] = tested on: Hepatitis C virus; test: Antiviral activity against HCV genotype 1b infected in human Huh-9-13 cells assessed as reduction in viral replication selected after 2 passages at 5 ug/ml by quantitative RT-PCR; format: functional, organism-based; conditions: Hepacivirus hominis; outline: as §1
[15] = tested on: Hepatitis C virus; test: Antiviral activity against HCV genotype 1b infected in human Huh-9-13 cells assessed as reduction in viral replication selected after 2 passages at 1 ug/ml by quantitative RT-PCR; format: functional, organism-based; conditions: Hepacivirus hominis; outline: as §1
[16] = tested on: Hepatitis C virus; test: Antiviral activity against HCV genotype 1b infected in human Huh-9-13 cells assessed as reduction in viral replication selected after 3 passages at 1 ug/ml by quantitative RT-PCR […]; format: functional, organism-based; conditions: Hepacivirus hominis
[17] = tested on: Hepatitis C virus; test: Antiviral activity against HCV genotype 1b infected in human Huh-9-13 cells assessed as reduction in viral replication selected after 7 passages at 5 ug/ml by quantitative RT-PCR […]; format: functional, organism-based; conditions: Hepacivirus hominis
[18] = tested on: Hepatitis C virus; test: Antiviral activity against HCV genotype 1b infected in human Huh-9-13 cells assessed as reduction in viral replication selected after 7 passages at 30 ug/ml by quantitative RT-PCR […]; format: functional, organism-based; conditions: Hepacivirus hominis
[19] = Cytotoxicity against human Huh-9-13 cells at 1 ug/ml after 3 days by MTT assay; format: cell-based; conditions: 72 h
[20] = Cytotoxicity against human Huh-9-13 cells at 5 ug/ml after 3 days by MTT assay; format: cell-based; conditions: 72 h
[21] = Cytotoxicity against human Huh-9-13 cells at 30 ug/ml after 3 days by MTT assay; format: cell-based; conditions: 72 h
[22] = tested on: Hepatitis C virus; test: Antiviral activity against HCV genotype 1b infected in human Huh-9-13 cells assessed as reduction in viral replication selected after 7 passages at 0.25 ug/ml by quantitative RT-PCR; format: functional, organism-based; conditions: Hepacivirus hominis
Outline: (§4)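 Clearance-rebound in Huh 9-13 replicon cells over seven consecutive passages without G418, using twofold dilutions from 0.50 to 0.016 µg/ml. Rebound passages omitted compound under 1,000 µg/ml G418. Remaining HCV RNA was measured by RT-qPCR each passage as % of the untreated control at the same passage number.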

[23] = tested on: Hepatitis C virus; test: Antiviral activity against HCV genotype 1b infected in human Huh-9-13 cells assessed as reduction in viral replication selected after 8 passages at 0.25 ug/ml by quantitative RT-PCR; format: functional, organism-based; conditions: Hepacivirus hominis; outline: as §4
[24] = tested on: Hepatitis C virus; test: Antiviral activity against HCV genotype 1b infected in human Huh-9-13 cells assessed as reduction in viral replication selected after 5 passages at 4 uM by quantitative RT-PCR; format: functional, organism-based; conditions: Hepacivirus hominis; outline: as §2
[25] = tested on: Hepatitis C virus; test: Antiviral activity against HCV genotype 1b infected in human Huh-9-13 cells assessed as reduction in viral replication selected after 7 passages at 15 uM by quantitative RT-PCR relative to wild type virus; format: functional, Hepacivirus hominis; outline: as §2
[26] = tested on: Hepatitis C virus; test: Antiviral activity against HCV genotype 1b infected in human Huh-9-13 cells assessed as reduction in viral replication selected after 5 passages at 4 uM by quantitative RT-PCR relative to wild type virus; format: functional, Hepacivirus hominis; outline: as §2
[27] = tested on: Hepatitis C virus; test: Antiviral activity against HCV genotype 1b infected in human Huh-9-13 cells assessed as reduction in viral replication selected at 0.5 uM by quantitative RT-PCR; format: functional, organism-based; conditions: Hepacivirus hominis
[28] = tested on: Hepatitis C virus; test: Antiviral activity against HCV genotype 1b infected in human Huh-9-13 cells assessed as reduction in viral replication selected at 0.1 uM by quantitative RT-PCR; format: functional, organism-based; conditions: Hepacivirus hominis
[29] = tested on: Hepatitis C virus; test: Antiviral activity against HCV genotype 1b infected in human Huh-9-13 cells assessed as reduction in viral replication selected after 6 passages at 2 uM by quantitative RT-PCR; format: functional, organism-based; conditions: Hepacivirus hominis; outline: as §2
[30] = tested on: Hepatitis C virus; test: Antiviral activity against HCV genotype 1b infected in human Huh-9-13 cells assessed as reduction in viral replication selected after 6 passages at 2 uM by quantitative RT-PCR relative to wild type virus; format: functional, Hepacivirus hominis; outline: as §2

Row | Compound | pEC50 [5] | pEC50 [6] | pEC50 [7] | pEC50 [8] | pEC50 [9] | pEC50 [10] | pEC50 [11] | other results
1 | NC(=O)c1ncn([C@@H]2O[C@H](CO)[C@@H](O)[C@H]2O)n1 | – | – | – | – | – | – | – | inhibition [1]: inactive; inhibition [2]: inactive
2 | COc1ccc2c(O[C@@H]3C[C@H]4C(=O)N[C@]5(C(=O)O)C[C@H]5/C=C\CCCCC[C@H](NC(=O)OC5CCCC5)C(=O)N4C3)cc(-c3csc(NC(C)C)n3)nc2c1 [CILUPREVIR] | 7.00 | 6.77 | 6.54 | 5.67 | 5.90 | 6.51 | – | inhibition [3]: inactive; fold change (FC) [4]: 50
3 | C/C=C/C[C@@H](C)[C@@H](O)[C@H]1C(=O)N[C@@H](CC)C(=O)N(C)[C@H](C)C(=O)N(CC)[C@@H](C(C)C)C(=O)N[C@@H](C(C)C)C(=O)N(C)[C@@H](CC(C)C)C(=O)N[C@@H](C)C(=O)N[C@H](C)C(=O)N(C)[C@@H](CC(C)C)C(=O)N(C)[C@@H](CC(C)C)C(=O)N(C)[C@@H](C(C)C)C(=O)N1C [ALISPORIVIR] | 5.57 | 5.52 | 6.39 | 5.56 | 8.40 | 6.44 | 7.40 | inhibition at 0.82 µM [12]: 96.5%; inhibition at 5 µg/mL [13]: 96.5%; inhibition [14]: inactive; inhibition [15]: inactive; Activity [16]: Active; inhibition [17]: inactive; inhibition [18]: inactive; Activity [19]: Non-toxic; Activity [20]: Non-toxic; Activity [21]: Non-toxic; inhibition [22]: Active; Activity [23]: Active
4 | C[C@@]1(O)[C@H](O)[C@@H](CO)O[C@H]1n1ccc(N)nc1=O | 6.96 | 6.68 | 4.52 | 5.94 | 7.40 | 6.00 | 6.39 | –
5 | [N-]=[N+]=N[C@]1(CO)O[C@@H](n2ccc(N)nc2=O)[C@H](O)[C@@H]1O [4'-AZIDOCYTIDINE] | 6.92 | 6.59 | 5.47 | 4.81 | 7.70 | 6.16 | – | Activity [24]: inactive; fold change (FC) [25]: 8; fold change (FC) [26]: 3; inhibition [27]: Active; inhibition [28]: inactive
6 | C/C=C/C[C@@H](C)[C@@H](O)[C@H]1C(=O)N[C@@H](CC)C(=O)N(C)CC(=O)N(C)[C@@H](CC(C)C)C(=O)N[C@@H](C(C)C)C(=O)N(C)[C@@H](CC(C)C)C(=O)N[C@@H](C)C(=O)N[C@H](C)C(=O)N(C)[C@@H](CC(C)C)C(=O)N(C)[C@@H](CC(C)C)C(=O)N(C)[C@@H](C(C)C)C(=O)N1C [CYCLOSPORINE] | 6.46 | 5.41 | 6.40 | 5.70 | 8.40 | 6.31 | – | –
7 | CCC[C@H](NC(=O)[C@@H]1[C@H]2CCC[C@H]2CN1C(=O)[C@@H](NC(=O)[C@@H](NC(=O)c1cnccn1)C1CCCCC1)C(C)(C)C)C(=O)C(=O)NC1CC1 [TELAPREVIR] | 7.05 | – | 5.99 | – | 6.10 | 4.85 | 6.24 | inhibition at 0.82 µM [12]: 96.5%; inhibition at 5 µg/mL [13]: 96.5%; inhibition [14]: inactive; inhibition [15]: inactive; inhibition [29]: inactive; fold change (FC) [30]: 4
